Screening data as filed in PubChem.
Most compounds without a hit are left out; they make up all but 3.1% or so of the library.
EWS-Fli inh: EWS/Fli-driven NR0B1 reporter inhibitors, primary screen, A673 cells, NR0B1 luciferase, luminescence, MLPCN library; viability-normalised; inhibition, % at 12.6 µM; hit rate 0.67% among 350,000; AID 651661, 2012;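 active = mean inhibition of at least 50% after viability correction, with every replicate also passing that limit; inconclusive = mean reaches 50% but only one of two replicates passes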;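 also: firefly luciferase signal divided by Alamar Blue viability fluorescence both relative to DMSO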
PAX8 inh HTS: inhibitors of PAX8-driven TPO luciferase reporter, primary screen, RMG-I cells, single concentration | SteadyGlo, 24 h | hit rate 1.2% among 360,000 | inhibition, % at 12.6 µM;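 active = mean replicate inhibition at least 60% with every replicate also reaching 60%; inconclusive = only one of the two criteria is met; inactive = mean below 60% and not all replicates reaching 60%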;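 also: luciferase light reporting Pax8 driven TPO promoter activity; plate controls were median of neutral control wells for no effect and mitoxantrone controls for full effect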
PGC1a acetyl inh: inhibitors of PGC1a acetylation signal, primary screen, cell-based, U2OS, AlphaScreen, inhibitor mode. AlphaScreen anti-acetyl-lysine; with virally co-expressed GCN5 acetyltransferase. inhibition, % at 15.6 µM. hit rate 0.17% among 350,000;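 active = every replicate shows inhibition of at least 40%; inconclusive = mean inhibition at least 40% but some replicate below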;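 also: 0% = neutral control wells and 100% = positive control wells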
HIV Env fusion: inhibitors of HIV-1 Env-driven cell-cell fusion, primary screen, HeLa-JRFL effector, CEM21 target cells, luciferase | inhibition, % at 12.3 µM | hit rate 1.1% among 360,000 | AID 651610, 2012;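 active = mean replicate inhibition score of at least 50 and every replicate individually at or above 50; inconclusive = only one of the two criteria met; inactive = mean below 50 and not all replicates reaching 50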;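 also: 0% = plate neutral controls and 100% = maraviroc near 300 nM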
FN deposition inh: inhibitors of fibronectin matrix deposition, primary screen, AH1F cells, Alexa488-fibronectin fluorescence, plate reader. AH1F fibroblasts, overnight. inhibition, % at 12.6 µM. hit rate 0.086% among 350,000;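 active = mean inhibition across replicates of 30% or more, regardless of how many single replicates reach that level; inconclusive = mean under 30% yet at least half of replicates reach 30%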;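 also: positive control wells lacked labelled fibronectin entirely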
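Test system: AH1F fibroblast monolayer depositing Alexa488-labelled fibronectin into matrix. Input: 10000 cells per well. Technique: fluorescence, ex 485 nm, em 525 nm. Buffer or medium: DMEM plus 2% serum, read in PBS. Timing: 1 h cell adhesion before compound, then overnight fibronectin incubation. Compound: single dose, pinned. Read-out basis: inhibition from reduced deposited-fibronectin fluorescence.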
FGF22 binding: binders of human FGF22 protein, primary screen, FGF22 synaptogenesis inhibitor project, biophysical, thermal shift, single point | Fibroblast growth factor 22 (Homo sapiens), Q9HCT0 | recombinant FGF22 thermal shift, SYPRO orange fluorescence; percent of sucrose octasulfate shift, DMSO zero | activity (Tm shift, normalised), % at 9.99 µM | hit rate 1.5% among 340,000 | AID 651658, 2012;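 active = mean Tm shift, scaled 0 neutral to 100 positive control, at about 1.3% or above, every replicate too, limit read from the data; inconclusive = no clear call, values can overlap the other calls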
Target sequence (Q9HCT0 whole entry, looked up): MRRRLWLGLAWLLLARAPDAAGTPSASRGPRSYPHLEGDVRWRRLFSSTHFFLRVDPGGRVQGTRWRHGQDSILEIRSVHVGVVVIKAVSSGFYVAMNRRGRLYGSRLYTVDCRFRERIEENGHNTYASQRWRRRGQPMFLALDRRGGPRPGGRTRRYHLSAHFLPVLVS
Numbers without * were called inactive; ? = inconclusive; . = no result given; [ ] = dose if it differs, or a comment.

SMILES | EWS-Fli inh | PAX8 inh HTS | PGC1a acetyl inh | HIV Env fusion | FN deposition inh | FGF22 binding
O=C(NC1CCCCC1)N1CC(=O)N2[C@@H](CO)[C@H](c3ccc(-c4cccc(F)c4)cc3)[C@@H]2C1 | 6.2 | -4.3 | -5.7 | . | . | 0.9
O=C(NCCc1cccs1)c1ccc(CS(=O)Cc2cccc(Cl)c2)o1 (stereo unspecified) | 11.1 | 2.7 | . | 26.4 | 10.5 | 43.1*
O=C(c1ccco1)N1c2ccccc2Sc2ccccc21 | . | . | -7.1 | . | . | .
CCCCCCCCCCCCCCCC[n+]1cccc(C(=O)N(CC)CC)c1 | 7.1 | 64.1* | -18.5 | 32.7 | 13.7 | -0.1
COc1ccc(-c2cc(-c3ccccc3)c(C#N)c(S(C)(=O)=O)n2)cc1 | . | 92.7* | 20.5 | -100.7 | 9.0 | .
COc1ccc(-c2ccc3c(c2)[C@H]2[C@H](CCN2S(=O)(=O)c2ccccc2F)[C@H](CO)N3C)cc1 | 6.4 | 35.2 | -3.3 | . | -21.4 | 0.3
Cc1ccc2ccc(C(Nc3ccccc3)c3ccccc3)c(O)c2n1 (stereo unspecified) | -15.3 | 70.2* | . | 6.2 | 18.6 | 0.3
C[C@H]1CCCCO[C@@H](CN(C)Cc2ccc(C(F)(F)F)cc2)[C@@H](C)CN([C@@H](C)CO)C(=O)c2cc(NS(=O)(=O)c3ccc(Cl)cc3)ccc2O1 | 0.3 | 102.1* | 3.6 | 17.9[16.7 µM] | 3.9 | 0.1
O=C(CC(CC(=O)c1ccccc1)c1ccccn1)c1ccccc1 | -8.7 | -12.3 | 8.8 | -17.8 | -1.1 | 44.1*
CN(CC(=O)O)S(=O)(=O)c1cc(Cl)ccc1Cl | 6.7 | . | 5.2 | . | . | 0.3
N#Cc1ccc(CO/N=C/c2ccccc2)cc1 | -13.0 | -33.8 | -10.7 | -5.8 | -9.5 | 44.4*
Cc1ccc(S[C@]2(C(=O)NC(C)C)CC(=O)N(C3CCCCC3)[C@@H]2c2ccc(CO)cc2I)cc1 | 9.8 | 2.4 | -9.6 | -20.7[16.7 µM] | . | -0.7
COc1ccc(C(CCNCc2ccccc2)c2ccc(F)cc2)cc1 (stereo unspecified) | . | -5.2 | -1.6 | -15.2 | -3.1 | .
C[C@@H]1CN([C@@H](C)CO)C(=O)c2cc(N(C)C)ccc2O[C@@H]1CN(C)Cc1ccc(C(=O)Nc2ccccc2N)cc1 | 82.0* | 45.6 | -3.2 | -13.8[16.7 µM] | . | -0.1
N#Cc1ccc(/C=N/N=C(N)N)cc1 | . | -7.1 | 4.3 | -6.6 | 7.5 | .
O=S(=O)(c1ccc(F)cc1)N1CCC2(CC1)OCCO2 | -1.2 | -2.5 | -1.5 | 5.4 | -0.2 | 0.1
CCSc1nnc(-c2ccccc2NC(=O)CC)c(=O)[nH]1 | . | 6.0 | 9.3 | -62.3 | 1.8 | .
CCCCCCCNC(=O)C1(CC2CC(c3cccc(Br)c3)=NO2)CCNCC1 (stereo unspecified) | 40.8 | 80.3* | -1.5 | 28.7 | 3.7 | 0.1
O=C(N/C(=C/c1cccs1)C(=O)N1CCCC1)c1ccccc1 | 3.4 | 8.0 | . | -1.4 | 1.4 | 0.2
C[C@@]12C(=O)N(Cc3ccccc3)CC(=O)N1[C@H]1c3cc(Cl)ccc3OC[C@@H]1[C@@H]2c1ccccc1 | 15.3 | 0.6 | -2.1 | 61.1* | 8.2 | -0.3
O=C(Cc1ccc(F)cc1)NC1CCSC1=O (stereo unspecified) | 2.2 | 5.0 | 13.0 | 22.3 | 5.8 | 43.0*
CO[C@@H]1CN(C)C(=O)c2ccc(NC(=O)C3CC3)cc2OC[C@H](C)N(CC2CC2)C[C@@H]1C | -2.4 | -5.7 | -2.0 | . | -1.0 | 0.1
O=C(c1ccccc1NS(=O)(=O)c1cccc2cccnc12)N1CCOCC1 | 3.1 | 5.2 | -15.3 | -2.3 | 2.6 | 43.4*
COc1ccccc1CC(NC(C)=O)C(=O)NC1CCN(C(=O)c2ccc([N+](=O)[O-])cc2)CC1 (stereo unspecified) | 3.3 | -12.3 | . | 2.0 | -5.2 | 43.6*
C[C@@H]1CCCCO[C@H](CN(C)Cc2ccc(C(=O)O)cc2)[C@@H](C)CN([C@@H](C)CO)C(=O)c2cc(NC(=O)NC3CCCCC3)ccc2O1 | -8.2 | 7.0 | 1.5 | -102.6[16.7 µM] | . | -0.2
SMILES | EWS-Fli inh | PAX8 inh HTS | PGC1a acetyl inh | HIV Env fusion | FN deposition inh | FGF22 binding
Cc1ccc(-c2noc(CCC(=O)NCC3CCCO3)n2)cc1 (stereo unspecified) | . | . | -12.1 | -50.0 | . | .
C/C(=N\NC(=O)c1ccc(Cn2cc([N+](=O)[O-])cn2)o1)c1cccc(NC(=O)c2cccnc2)c1 | 5.4 | -10.6 | 12.5 | 1.7 | 31.2* | 0.0
CC(C)NC(=O)N(C)C[C@H]1OCCCC[C@@H](C)Oc2ccc(N(C)C)cc2C(=O)N([C@@H](C)CO)C[C@H]1C | . | 2.0 | -0.9 | 14.3[16.7 µM] | -8.5 | -1.0
COc1cc(CN2CC3(CCN(C(=O)c4cccnc4)CC3)c3c([nH]c4cc(OC)ccc34)[C@@H]2CO)cc(OC)c1 | -14.0 | 17.0 | 1.0 | . | -1.2 | .
O=C(c1ccco1)N1N=C(c2ccc(Br)cc2)CC1(O)C(F)(F)F (stereo unspecified) | 5.0 | 97.0* | -2.1 | 26.9 | -2.6 | 0.2
COc1cccc(-c2nnc(NC(=O)c3ccc(S(=O)(=O)N4CC(C)OC(C)C4)cc3)o2)c1 (stereo unspecified) | . | 27.0 | -4.9 | 55.2* | -2.9 | .
COc1ccc2[nH]c(=O)c(CN(CC3CCCO3)C(=S)Nc3ccccc3)cc2c1 (stereo unspecified) | -0.6 | 23.1 | . | 11.4 | -8.3 | 43.6*
C[C@@H]1CN([C@H](C)CO)C(=O)c2cc(NS(=O)(=O)c3ccc(F)cc3)ccc2O[C@@H](C)CCCCO[C@H]1CN(C)S(=O)(=O)c1ccc(Cl)cc1 | 7.8 | 98.4* | 2.0 | -6.1[16.7 µM] | -0.7 | 0.2
Clc1ccccc1CN(Cc1ccccc1)C(c1cccs1)c1nnnn1C1CCCC1 (stereo unspecified) | . | 3.3 | -25.3 | 83.0* | -0.8 | .
O=C(CSc1nc(O)cc(=O)n1-c1ccccc1)Nc1ccc2c3c(cccc13)CC2 | 7.3 | -11.9 | -0.7 | 5.8 | -0.2 | 43.5*
C[C@@H]1CCCCO[C@@H](CN(C)Cc2ccc(C(F)(F)F)cc2)[C@@H](C)CN([C@@H](C)CO)C(=O)c2cc(NC(=O)Nc3ccc(F)cc3)ccc2O1 | 2.5 | 55.1 | 8.5 | 2.0[16.7 µM] | 8.4 | -0.3
CCCCCCCCN1C(=O)[C@H](CC(=O)NCCCC)C[C@@]2(C(=O)OCC)CCCC=C12 | 15.3 | 15.9 | . | 96.7* | 16.1 | -0.6
OC[C@@H]1CC[C@@H]2O[C@H](CCc3ccc(C#CCc4ccccc4)cc3)[C@H](n3cc(-c4ccccc4)nn3)C[C@@H]2O1 | 0.9 | 62.2* | -10.4 | . | . | 0.2
O=C(CSCc1ccccc1)NCCCN1CCOCC1 | 2.5 | 6.7 | . | 21.7 | 10.1 | 44.2*
Cc1cc(/C=N/N2CCN(C)CC2)c(C)n1-c1ccccc1F | 2.4 | 3.5 | . | -2.2 | -1.4 | 43.8*
COc1ccc(NC(=O)CSc2nccn2C)cc1S(N)(=O)=O | -8.7 | -0.2 | . | -0.9 | 9.8 | 2.4*
